ChEMBL document CHEMBL1158358, “Synthesis, antimicrobial and cytotoxic activities of some 5-arylidene-4-thioxo-thiazolidine-2-ones” (Eur J Med Chem, 2009)
Converted amounts (≈) assume the structure as drawn.

Tests used:
Format in all cases: functional
Bacillus subtilis [1] = assay: Antimicrobial activity against Bacillus subtilis UFPEDA 16 at 300 ug/disk after 24 hrs by disk diffusion method; settings: UFPEDA 16, 24 h, read-out: IZ
Outline: (§1)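 Preliminary screen by disk diffusion. Paper disks (6 mm) holding 300 µg of compound were placed on agar plates inoculated with a standardized microbial suspension. DMSO-only disks served as negative controls. A mean inhibition zone below 7 mm was scored as no sensitivity. Values are means, n = 3.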

Escherichia coli = assay: Antimicrobial activity against Escherichia coli UFPEDA 224 at 300 ug/disk after 24 hrs by disk diffusion method; settings: UFPEDA 224, 24 h, read-out: IZ; outline: as §1
Candida albicans [2] = assay: Antimicrobial activity against Candida albicans UFPEDA 1007 at 300 ug/disk after 48 hrs by disk diffusion method; settings: UFPEDA 1007, 48 h, read-out: IZ; outline: as §1
Pseudomonas aeruginosa = assay: Antimicrobial activity against Pseudomonas aeruginosa UFPEDA 39 at 300 ug/disk after 24 hrs by disk diffusion method; settings: UFPEDA 39, 24 h, read-out: IZ; outline: as §1
Enterococcus faecalis [3] = assay: Antimicrobial activity against Enterococcus faecalis UFPEDA 138 at 300 ug/disk after 24 hrs by disk diffusion method; settings: UFPEDA 138, 24 h, read-out: IZ; outline: as §1
[4] = tested on: Mycolicibacterium smegmatis; assay: Antimicrobial activity against Mycobacterium smegmatis UFPEDA 71 at 300 ug/disk after 24 hrs by disk diffusion method; settings: UFPEDA 71, 24 h, read-out: IZ; outline: as §1
Serratia marcescens = assay: Antimicrobial activity against Serratia marcescens UFPEDA 398 at 300 ug/disk after 24 hrs by disk diffusion method; settings: UFPEDA 398, 24 h, read-out: IZ; outline: as §1
Micrococcus luteus [5] = assay: Antimicrobial activity against Micrococcus luteus UFPEDA 06 at 300 ug/disk after 24 hrs by disk diffusion method; settings: UFPEDA 06, 24 h, read-out: IZ; outline: as §1
Staphylococcus aureus [6] = assay: Antimicrobial activity against Staphylococcus aureus UFPEDA 01 at 300 ug/disk after 24 hrs by disk diffusion method; settings: UFPEDA 01, 24 h, read-out: IZ; outline: as §1
HEp-2 [7] = assay: Cytotoxicity against human Hep2 cells at 2.5 ug/mL after 72 hrs by MTT assay; settings: HEp-2, 72 h, read-out: GI
Outline: (§2)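 MTT antiproliferative assay. Cells were diluted to 10⁵ cells/mL in 96-well plates and preincubated for 24 h at 37 °C in humid 5% CO₂. Compounds or vincristine (reference) were then added. Formazan was dissolved and OD read at 540 nm, compared with medium-only control cells. Run in triplicate.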

Enterococcus faecalis [8] = assay: Antimicrobial activity against multidrug-resistant Enterococcus faecalis H.C. 24962 isolate after 20 hrs by twofold serial dilution technique; settings: H.C. 24962, 20 h
Outline: (§3)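 Twofold serial dilution MIC in agar plates against Gram-positive strains and multidrug-resistant clinical isolates. Inoculum applied was 10⁵ CFU/plate. Plates with culture medium plus DMSO served as negative control. MIC was read after incubation at 35 °C for 20 h.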

Staphylococcus aureus [9] = assay: Antimicrobial activity against Staphylococcus aureus UFPEDA 01 after 20 hrs by twofold serial dilution technique; settings: UFPEDA 01, 20 h; outline: as §3
Bacillus subtilis [10] = assay: Antimicrobial activity against Bacillus subtilis UFPEDA 16 after 20 hrs by twofold serial dilution technique; settings: UFPEDA 16, 20 h
Outline: (§4)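 MIC was determined by twofold serial dilution. Bacteria were tested in plates at 10⁵ CFU/plate and read after 20 h. C. albicans was tested in tubes at 10³ CFU/tube and read after 48 h. All incubations were at 35 °C. Medium plus DMSO served as the negative control.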

NCI-H292 [11] = assay: Cytotoxicity against human NCI-H292 cells at 10 ug/mL after 72 hrs by MTT assay; settings: NCI-H292, 72 h, read-out: GI; outline: as §2
Staphylococcus [12] = assay: Antimicrobial activity against coagulase-negative Staphylococcus H.A.M. 338 isolate after 20 hrs by twofold serial dilution technique; settings: H.A.M. 338, 20 h; outline: as §4
NCI-H292 [13] = assay: Cytotoxicity against human NCI-H292 cells at 1.25 ug/mL after 72 hrs by MTT assay; settings: NCI-H292, 72 h, read-out: GI; outline: as §2
Micrococcus luteus [14] = assay: Antimicrobial activity against Micrococcus luteus UFPEDA 06 after 20 hrs by twofold serial dilution technique; settings: UFPEDA 06, 20 h; outline: as §4
Candida albicans [15] = assay: Antimicrobial activity against Candida albicans UFPEDA 1007 after 48 hrs by twofold serial dilution technique; settings: UFPEDA 1007, 48 h; outline: as §4
[16] = tested on: Mycolicibacterium smegmatis; assay: Antimicrobial activity against Mycobacterium smegmatis UFPEDA 71 after 20 hrs by twofold serial dilution technique; settings: UFPEDA 71, 20 h; outline: as §4
HEp-2 [17] = assay: Cytotoxicity against human Hep2 cells at 5 ug/mL after 72 hrs by MTT assay; settings: HEp-2, 72 h, read-out: GI; outline: as §2
HEp-2 [18] = assay: Cytotoxicity against human Hep2 cells at 10 ug/mL after 72 hrs by MTT assay; settings: HEp-2, 72 h, read-out: GI; outline: as §2
Enterococcus faecalis [19] = assay: Antimicrobial activity against multidrug-resistant Enterococcus faecalis H.C. 24708 isolate after 20 hrs by twofold serial dilution technique; settings: H.C. 24708, 20 h; outline: as §3
Staphylococcus aureus [20] = assay: Antimicrobial activity against multidrug-resistant Staphylococcus aureus H.C. 20794 isolate after 20 hrs by twofold serial dilution technique; settings: H.C. 20794, 20 h; outline: as §3
Staphylococcus aureus [21] = assay: Antimicrobial activity against multidrug-resistant Staphylococcus aureus H.C. 21141 isolate after 20 hrs by twofold serial dilution technique; settings: H.C. 21141, 20 h; outline: as §3
Staphylococcus aureus [22] = assay: Antimicrobial activity against multidrug-resistant Staphylococcus aureus H.C. 20981 isolate after 20 hrs by twofold serial dilution technique; settings: H.C. 20981, 20 h; outline: as §3
Enterococcus faecalis [23] = assay: Antimicrobial activity against Enterococcus faecalis UFPEDA 138 after 20 hrs by twofold serial dilution technique; settings: UFPEDA 138, 20 h; outline: as §4
Enterococcus faecalis [24] = assay: Antimicrobial activity against multidrug-resistant Enterococcus faecalis H.C. 21944 isolate after 20 hrs by twofold serial dilution technique; settings: H.C. 21944, 20 h; outline: as §3
HEp-2 [25] = assay: Cytotoxicity against human Hep2 cells at 1.25 ug/mL after 72 hrs by MTT assay; settings: HEp-2, 72 h, read-out: GI; outline: as §2
Staphylococcus aureus [26] = assay: Antimicrobial activity against multidrug-resistant Staphylococcus aureus H.C. 20489 isolate after 20 hrs by twofold serial dilution technique; settings: H.C. 20489, 20 h; outline: as §3
NCI-H292 [27] = assay: Cytotoxicity against human NCI-H292 cells at 5 ug/mL after 72 hrs by MTT assay; settings: NCI-H292, 72 h, read-out: GI; outline: as §2
Staphylococcus [28] = assay: Antimicrobial activity against coagulase-negative Staphylococcus H.A.M. 278 isolate after 20 hrs by twofold serial dilution technique; settings: H.A.M. 278, 20 h; outline: as §4
Staphylococcus aureus [29] = assay: Antimicrobial activity against multidrug-resistant Staphylococcus aureus H.C. 20905 isolate after 20 hrs by twofold serial dilution technique; settings: H.C. 20905, 20 h; outline: as §3
NCI-H292 [30] = assay: Cytotoxicity against human NCI-H292 cells at 2.5 ug/mL after 72 hrs by MTT assay; settings: NCI-H292, 72 h, read-out: GI; outline: as §2
Enterococcus faecalis [31] = assay: Antimicrobial activity against multidrug-resistant Enterococcus faecalis H.C. 21752 isolate after 20 hrs by twofold serial dilution technique; settings: H.C. 21752, 20 h; outline: as §3
Staphylococcus aureus [32] = assay: Antimicrobial activity against multidrug-resistant Staphylococcus aureus H.C. 21036 isolate after 20 hrs by twofold serial dilution technique; settings: H.C. 21036, 20 h; outline: as §3

| Compound | zone of inhibition at 300 µg/disc (Bacillus subtilis [1]) [mm] | zone of inhibition at 300 µg/disc (Escherichia coli) [mm] | zone of inhibition at 300 µg/disc (Candida albicans [2]) [mm] | zone of inhibition at 300 µg/disc (Pseudomonas aeruginosa) [mm] | zone of inhibition at 300 µg/disc (Enterococcus faecalis [3]) [mm] | zone of inhibition at 300 µg/disc [4] [mm] | zone of inhibition at 300 µg/disc (Serratia marcescens) [mm] | zone of inhibition at 300 µg/disc (Micrococcus luteus [5]) [mm] | zone of inhibition at 300 µg/disc (Staphylococcus aureus [6]) [mm] | MIC (Enterococcus faecalis [8]) [µg/mL] | MIC (Staphylococcus aureus [9]) [µg/mL] | MIC (Bacillus subtilis [10]) [µg/mL] | MIC (Staphylococcus [12]) [µg/mL] | MIC (Micrococcus luteus [14]) [µg/mL] | MIC [16] [µg/mL] | MIC (Enterococcus faecalis [19]) [µg/mL] | MIC (Staphylococcus aureus [20]) [µg/mL] | MIC (Staphylococcus aureus [21]) [µg/mL] | MIC (Staphylococcus aureus [22]) [µg/mL] | MIC (Enterococcus faecalis [23]) [µg/mL] | other results |
| --- | --- | --- | --- | --- | --- | --- | --- | --- | --- | --- | --- | --- | --- | --- | --- | --- | --- | --- | --- | --- | --- |
| O=C1CSC(=O)N1 [THIAZOLIDINEDIONE] | < 7 | < 7 | < 7 | < 7 | < 7 | < 7 | < 7 | < 7 | < 7 |  |  |  |  |  |  |  |  |  |  |  |  |
| O=C1NC(=S)/C(=C/c2ccc(F)cc2)S1 | 26 | < 7 | 17 | < 7 | 24 | 25 | < 7 | 29 | 29 | 16 (≈ 66.9 µM) | 4 (≈ 16.7 µM) | 16 (≈ 66.9 µM) | 32 (≈ 134 µM) | 16 (≈ 66.9 µM) | 16 (≈ 66.9 µM) | 16 (≈ 66.9 µM) | 2 (≈ 8.36 µM) | 32 (≈ 134 µM) | 4 (≈ 16.7 µM) | 32 (≈ 134 µM) | inhibition of growth at 2.5 µg/mL (HEp-2 [7]): -4.51%; inhibition of growth at 10 µg/mL (NCI-H292 [11]): 38%; inhibition of growth at 1.25 µg/mL (NCI-H292 [13]): 7.32%; MIC (Candida albicans [15]): 32 µg/mL (≈ 134 µM); inhibition of growth at 5 µg/mL (HEp-2 [17]): 20.6%; inhibition of growth at 10 µg/mL (HEp-2 [18]): 30.1%; MIC (Enterococcus faecalis [24]): 32 µg/mL (≈ 134 µM); inhibition of growth at 1.25 µg/mL (HEp-2 [25]): -10.8%; MIC (Staphylococcus aureus [26]): 2 µg/mL (≈ 8.36 µM); inhibition of growth at 5 µg/mL (NCI-H292 [27]): 31.6%; MIC (Staphylococcus [28]): 32 µg/mL (≈ 134 µM); MIC (Staphylococcus aureus [29]): 2 µg/mL (≈ 8.36 µM); inhibition of growth at 2.5 µg/mL (NCI-H292 [30]): 17.5%; MIC (Enterococcus faecalis [31]): 32 µg/mL (≈ 134 µM); MIC (Staphylococcus aureus [32]): 2 µg/mL (≈ 8.36 µM) |
| CC1=C(C(=O)O)N2C(=O)[C@@H](NC(=O)[C@H](N)c3ccccc3)[C@H]2SC1 [CEPHALEXIN ANHYDROUS] |  |  |  |  |  |  |  |  |  | 64 (≈ 184 µM) | ≤ 1 | ≤ 1 | 128 (≈ 368 µM) | ≤ 1 | > 128 | 64 (≈ 184 µM) | 4 (≈ 11.5 µM) | 2 (≈ 5.76 µM) | 8 (≈ 23 µM) | 64 (≈ 184 µM) | MIC (Enterococcus faecalis [24]): 64 µg/mL (≈ 184 µM); MIC (Staphylococcus aureus [26]): 2 µg/mL (≈ 5.76 µM); MIC (Staphylococcus [28]): 128 µg/mL (≈ 368 µM); MIC (Staphylococcus aureus [29]): > 128 µg/mL; MIC (Enterococcus faecalis [31]): 64 µg/mL (≈ 184 µM); MIC (Staphylococcus aureus [32]): > 128 µg/mL |
